pIC50: −log10 of the molar value. Calls of active or inactive are those of the source. The calls are words filed in the database; no cut-off is given here.
Test system: not listed separately
Experiment: Cytotoxicity against African green monkey Vero E6 cells
Type: cell-based
Details: chlorocebus sabaeus
Outline: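 Cytotoxicity measured in Vero cells, […]; CC50 derived.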
Compound `NC(=O)c1ncn([C@@H]2O[C@H](CO)[C@@H](O)[C@H]2O)n1` [RIBAVIRIN] has a CC50 of 0.3 µM. `NC(=O)c1nc(/C=C/c2ccc(F)cc2)n([C@@H]2O[C@H](CO)[C@@H](O)[C@H]2O)n1` gave a CC50 of 3.4 µM.

Test system: not listed separately
Experiment: Cytotoxicity against African green monkey Vero E6 cells up to 2 mM
Type: cell-based
Details: chlorocebus sabaeus
For `NC(=O)c1nc(/C=C/c2cccc(F)c2)n([C@@H]2O[C@H](CO)[C@@H](O)[C@H]2O)n1`, the Activity was “Non-toxic”. With `NC(=O)c1nc(/C=C\c2cccc(F)c2)n([C@@H]2O[C@H](CO)[C@@H](O)[C@H]2O)n1` the Activity was “Non-toxic”. With `NC(=O)c1nc(/C=C\c2ccc(C(F)(F)F)cc2)n([C@@H]2O[C@H](CO)[C@@H](O)[C@H]2O)n1` the Activity was “Non-toxic”. In the case of `NC(=O)c1nc(/C=C\c2ccc(F)cc2)n([C@@H]2O[C@H](CO)[C@@H](O)[C@H]2O)n1`, the Activity was “Non-toxic”. For `NC(=O)c1nc(/C=C/c2ccccc2F)n([C@@H]2O[C@H](CO)[C@@H](O)[C@H]2O)n1` (mixture of isomers), the Activity was “Non-toxic”.

Test system: Human alphaherpesvirus 1
Experiment: Antiviral activity against Herpes simplex virus type 1 L2 infected in African green monkey Vero E6 cells assessed as reduction of virus-induced cytopathic effect
Type: functional, organism-based
Details: Human alphaherpesvirus 1, L2, Vero
`NC(=O)c1ncn([C@@H]2O[C@H](CO)[C@@H](O)[C@H]2O)n1` [RIBAVIRIN] gave a pIC50 of 5.00. Compound `NC(=O)c1nc(/C=C/c2cccc(F)c2)n([C@@H]2O[C@H](CO)[C@@H](O)[C@H]2O)n1` has a pIC50 of 5.16.

Test system: Hepatitis C virus
Experiment: Antiviral activity against Hepatitis C virus infected in African green monkey Vero cells assessed as reduction of virus-induced cytopathic effect
Type: functional, organism-based, Hepacivirus hominis
Details: not given
`NC(=O)c1nc(/C=C/c2ccc(C(F)(F)F)cc2)n([C@@H]2O[C@H](CO)[C@@H](O)[C@H]2O)n1` showed a pIC50 of 7.05.

Test system: Vero
Experiment: Antiviral activity against Influenza A H5N1 virus (A/duck/Novosibirsk/56/05) infected in African green monkey Vero cells assessed as reduction of virus-induced cytopathic effect
Type: functional, cell-based
Details: Influenza A virus (A/duck/Novosibirsk/56/2005(H5N1))
In the case of `NC(=O)c1nc(/C=C/c2ccc(F)cc2)n([C@@H]2O[C@H](CO)[C@@H](O)[C@H]2O)n1`, the Activity was “inactive”. With `NC(=O)c1nc(/C=C/c2cccc(F)c2)n([C@@H]2O[C@H](CO)[C@@H](O)[C@H]2O)n1` the Activity was “inactive”. With `NC(=O)c1nc(/C=C\c2cccc(F)c2)n([C@@H]2O[C@H](CO)[C@@H](O)[C@H]2O)n1` the Activity was “inactive”. With `NC(=O)c1nc(/C=C\c2ccc(C(F)(F)F)cc2)n([C@@H]2O[C@H](CO)[C@@H](O)[C@H]2O)n1` the Activity was “inactive”. With `NC(=O)c1nc(/C=C\c2ccc(F)cc2)n([C@@H]2O[C@H](CO)[C@@H](O)[C@H]2O)n1` the Activity was “inactive”. In the case of `NC(=O)c1nc(/C=C/c2ccccc2F)n([C@@H]2O[C@H](CO)[C@@H](O)[C@H]2O)n1` (mixture of isomers), the Activity was “inactive”.

— ChEMBL document CHEMBL3813617, “An alternative route to the arylvinyltriazole nucleosides” (Bioorg Med Chem Lett, 2016)
